Experimental data from ChEMBL document CHEMBL1150273, “Aza-peptidyl Michael acceptors. A new class of potent and selective inhibitors of asparaginyl endopeptidases (legumains) from evolutionarily diverse pathogens” (J Med Chem, 2008).
Active and inactive are the calls of the source. No cut-off for these calls is given here.

Experiments:
[1] = Inhibition of Trichomonas vaginalis G3 AE1 expressed in Pichia pastoris after 20 mins
Procedure, shortened: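 Recombinant AE zymogens expressed in Pichia pastoris; SmAE and TvAE1 autoactivated in 0.5 M sodium acetate, 4 mM DTT, pH 4.5, 37 °C, 3 h to overnight; IrAE used without activation. Buffer 0.1 M citrate phosphate, 4 mM DTT, pH 6.8 (SmAE, TvAE1) or pH 5.5 (IrAE). Inhibitor 2.0–0.0002 µM final, 20 min preincubation at room temperature; 10 µM final Cbz-Ala-Ala-Asn-AMC, 20 min; IC50 from RFU/min vs concentration.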

[2] = biological target: T1, Calpain-1 catalytic subunit (Homo sapiens) (UniProt P07384); test: Inhibition of calpain 1 assessed as ratio of pseudo-first-order inhibition rate constant to inhibitor concentration
T1 sequence (whole entry): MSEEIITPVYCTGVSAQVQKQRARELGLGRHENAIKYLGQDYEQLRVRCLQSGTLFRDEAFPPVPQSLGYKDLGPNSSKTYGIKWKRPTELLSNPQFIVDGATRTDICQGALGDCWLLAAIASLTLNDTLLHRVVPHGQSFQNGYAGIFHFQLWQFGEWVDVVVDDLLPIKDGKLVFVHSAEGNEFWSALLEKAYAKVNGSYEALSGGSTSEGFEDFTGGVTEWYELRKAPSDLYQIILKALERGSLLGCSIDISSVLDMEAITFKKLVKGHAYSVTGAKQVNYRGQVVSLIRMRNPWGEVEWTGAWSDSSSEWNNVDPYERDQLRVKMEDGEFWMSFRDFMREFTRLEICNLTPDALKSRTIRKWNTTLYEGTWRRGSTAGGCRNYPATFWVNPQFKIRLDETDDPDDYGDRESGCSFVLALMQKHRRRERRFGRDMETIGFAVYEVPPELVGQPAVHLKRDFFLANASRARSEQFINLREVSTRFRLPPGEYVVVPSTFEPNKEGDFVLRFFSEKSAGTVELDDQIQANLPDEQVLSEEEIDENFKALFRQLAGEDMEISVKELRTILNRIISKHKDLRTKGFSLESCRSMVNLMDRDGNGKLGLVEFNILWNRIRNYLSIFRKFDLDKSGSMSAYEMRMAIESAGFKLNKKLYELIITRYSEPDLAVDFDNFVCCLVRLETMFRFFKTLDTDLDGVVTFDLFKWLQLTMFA

[3] = Stability assessed as half life in citrate phosphate buffer at pH 6.8 in presence of dithiothreitol; type: physicochemical; conditions: citrate phosphate buffer with dithiothreitol
[4] = biological target: T2, Caspase-6 (Homo sapiens) (UniProt P55212); test: Inhibition of caspase 6 assessed as ratio of pseudo-first-order inhibition rate constant to inhibitor concentration
T2 sequence (whole entry): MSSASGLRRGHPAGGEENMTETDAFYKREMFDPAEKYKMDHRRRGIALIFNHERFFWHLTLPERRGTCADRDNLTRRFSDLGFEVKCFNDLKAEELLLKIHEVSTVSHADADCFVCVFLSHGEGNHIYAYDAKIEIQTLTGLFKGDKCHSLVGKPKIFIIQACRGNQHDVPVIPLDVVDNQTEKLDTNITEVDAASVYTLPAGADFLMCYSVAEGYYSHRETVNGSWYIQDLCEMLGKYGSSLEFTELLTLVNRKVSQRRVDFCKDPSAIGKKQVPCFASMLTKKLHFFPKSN
Procedure, shortened: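 Caspase-6 at 5 nM final, assayed in the same Pipes/NaCl/CHAPS/sucrose/DTT buffer, pH 7.2, 37 °C with Ac-Asp-Glu-Val-Asp-AMC by the progress curve method; inhibitor stocks 5 × 10^-3 to 2.42 × 10^-6 M in DMSO; rates corrected for substrate using KM 236.35 µM.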

[5] = biological target: Cathepsin B (Homo sapiens) (UniProt P07858); test: Inhibition of cathepsin B assessed as ratio of pseudo-first-order inhibition rate constant to inhibitor concentration
[6] = biological target: T3, Caspase-3 (Homo sapiens) (UniProt P42574); test: Inhibition of caspase 3 assessed as ratio of pseudo-first-order inhibition rate constant to inhibitor concentration
T3 sequence (whole entry): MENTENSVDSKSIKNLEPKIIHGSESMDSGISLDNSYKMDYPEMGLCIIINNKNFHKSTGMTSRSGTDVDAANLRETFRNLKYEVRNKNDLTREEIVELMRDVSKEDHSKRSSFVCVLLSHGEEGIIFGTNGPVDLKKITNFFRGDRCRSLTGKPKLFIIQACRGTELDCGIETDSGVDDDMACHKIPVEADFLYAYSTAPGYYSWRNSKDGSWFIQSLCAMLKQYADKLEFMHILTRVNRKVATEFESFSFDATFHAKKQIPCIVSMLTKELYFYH
Procedure, shortened: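 Caspase-3 (1 nM final) preactivated 10 min at 37 °C in 40 mM Pipes, 200 mM NaCl, 0.2% CHAPS, 20% sucrose mixed 1:1 with 20 mM DTT, pH 7.2; enzyme added to inhibitor plus Ac-Asp-Glu-Val-Asp-AMC; progress curves 20 min at 37 °C (ex 360, em 465 nm); duplicates; rates corrected for substrate (KM 9.7 µM).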

[7] = biological target: T4, Clostripain (Clostridium histolyticum) (UniProt P09870); test: Inhibition of sClostridium histolyticum clostripain assessed as ratio of pseudo-first-order inhibition rate constant to inhibitor concentration; conditions: Hathewaya histolytica
T4 sequence (whole entry): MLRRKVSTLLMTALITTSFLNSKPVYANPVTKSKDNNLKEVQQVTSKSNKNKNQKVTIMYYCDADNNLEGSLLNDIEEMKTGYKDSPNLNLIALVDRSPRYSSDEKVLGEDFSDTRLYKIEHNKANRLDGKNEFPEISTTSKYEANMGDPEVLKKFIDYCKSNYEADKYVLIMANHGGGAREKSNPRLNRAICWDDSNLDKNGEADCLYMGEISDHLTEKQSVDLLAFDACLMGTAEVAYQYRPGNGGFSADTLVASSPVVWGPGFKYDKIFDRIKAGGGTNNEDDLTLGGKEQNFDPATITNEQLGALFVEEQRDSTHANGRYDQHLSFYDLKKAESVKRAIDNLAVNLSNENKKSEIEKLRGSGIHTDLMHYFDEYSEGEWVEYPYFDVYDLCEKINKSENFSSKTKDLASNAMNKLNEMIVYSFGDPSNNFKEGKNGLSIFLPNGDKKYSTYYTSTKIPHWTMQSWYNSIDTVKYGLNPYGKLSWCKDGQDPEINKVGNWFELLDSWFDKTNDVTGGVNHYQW
Procedure, shortened: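 Clostripain activated in 8 mM DTT, then incubated with inhibitor (DMSO) in 20 mM Tris-HCl, 10 mM CaCl2, 0.005% Brij 35, 2 mM DTT, pH 7.6; aliquots taken at intervals into buffer with Cbz-Phe-Arg-AMC; fluorescence at 465 nm; pseudo-first-order kinetics.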

[8] = biological target: Caspase-8 (Homo sapiens) (UniProt Q14790); test: Inhibition of caspase 8 assessed as ratio of pseudo-first-order inhibition rate constant to inhibitor concentration
Procedure, shortened: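 Caspase-8 at 50 nM final, assayed in the same Pipes/NaCl/CHAPS/sucrose/DTT buffer, pH 7.2, 37 °C with Ac-Asp-Glu-Val-Asp-AMC by the progress curve method; inhibitor stocks 5 × 10^-3 to 2.42 × 10^-6 M in DMSO; rates corrected for substrate using KM 6.79 µM.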

Caspase-8 (Homo sapiens), sequence (Q14790 217-374 limits assumed): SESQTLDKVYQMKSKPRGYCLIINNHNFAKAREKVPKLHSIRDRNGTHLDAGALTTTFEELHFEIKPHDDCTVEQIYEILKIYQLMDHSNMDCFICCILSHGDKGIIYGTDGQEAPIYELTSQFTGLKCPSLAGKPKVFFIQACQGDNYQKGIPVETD
Caspase-8 (Homo sapiens), sequence (Q14790 385-479 limits assumed): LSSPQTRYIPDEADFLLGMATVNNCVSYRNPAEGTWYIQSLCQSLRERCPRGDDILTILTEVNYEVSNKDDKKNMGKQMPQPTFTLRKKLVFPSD

| IC50 [1] [nM] | Activity [2] | half-life [3] [min] | Activity [4] | Ratio [5] [M⁻¹ s⁻¹] | Activity [6] | Activity [7] | Activity [8] | Activity [5] | Ratio [2] [M⁻¹ s⁻¹] | SMILES |
| --- | --- | --- | --- | --- | --- | --- | --- | --- | --- | --- |
| 4.5 | inactive | 3.7 | inactive | < 1 | inactive | inactive | inactive | – | – | CCOC(=O)/C=C/C(=O)N(CC(N)=O)NC(=O)[C@H](C)NC(=O)[C@H](C)NC(=O)OCc1ccccc1 |
| 0.55 | inactive | 20 | inactive | – | inactive | inactive | inactive | inactive | – | C[C@H](NC(=O)OCc1ccccc1)C(=O)N[C@@H](C)C(=O)NN(CC(N)=O)C(=O)/C=C/C(=O)N(C)Cc1ccccc1 |
| 10 | – | 17 | inactive | – | inactive | inactive | inactive | inactive | < 1 | C[C@H](NC(=O)OCc1ccccc1)C(=O)N[C@@H](C)C(=O)NN(CC(N)=O)C(=O)/C=C/C(=O)N(Cc1ccccc1)Cc1ccccc1 |
| < 1 | inactive | – | inactive | – | inactive | inactive | inactive | inactive | – | C[C@H](NC(=O)OCc1ccccc1)C(=O)N[C@@H](C)C(=O)NN(CC(N)=O)C(=O)/C=C/C(=O)N(C)Cc1cccc2ccccc12 |
